Reference: ChEMBL document CHEMBL1146690, “Design and synthesis of aminopropyl tetrahydroindole-based indolin-2-ones as selective and potent inhibitors of Src and Yes tyrosine kinase” (Bioorg Med Chem Lett, 2004)

Tests used:
[1] = biological target: Proto-oncogene tyrosine-protein kinase Src (Homo sapiens, UniProt P12931); experiment: Inhibitory activity against Src protein tyrosine kinase
Summary of the method: (§1)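 Enzymatic kinase inhibition run by previously reported methods. Each IC50 came from at least two separate tests with deviation under 20%, and the mean is reported.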

[2] = biological target: Tyrosine-protein kinase Lck (Homo sapiens, UniProt P06239); experiment: Inhibitory activity against Lck tyrosine kinase
Sequence of Tyrosine-protein kinase Lck (P06239 whole entry): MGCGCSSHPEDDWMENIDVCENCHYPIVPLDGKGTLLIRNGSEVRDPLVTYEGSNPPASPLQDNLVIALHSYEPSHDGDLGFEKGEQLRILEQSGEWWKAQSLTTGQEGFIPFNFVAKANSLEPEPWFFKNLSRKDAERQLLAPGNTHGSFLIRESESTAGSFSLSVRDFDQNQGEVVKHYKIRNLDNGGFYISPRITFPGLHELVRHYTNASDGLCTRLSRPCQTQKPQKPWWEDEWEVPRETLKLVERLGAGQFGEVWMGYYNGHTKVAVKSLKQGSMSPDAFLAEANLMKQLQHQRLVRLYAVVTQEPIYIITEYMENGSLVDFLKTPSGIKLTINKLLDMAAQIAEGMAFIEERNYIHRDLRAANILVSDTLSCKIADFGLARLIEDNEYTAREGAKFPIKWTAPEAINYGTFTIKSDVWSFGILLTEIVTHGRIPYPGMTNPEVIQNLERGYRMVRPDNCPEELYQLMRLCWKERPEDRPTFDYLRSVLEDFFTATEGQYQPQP

[3] = biological target: Vascular endothelial growth factor receptor 2 (Homo sapiens, UniProt P35968); experiment: Inhibitory activity against Vascular endothelial growth factor receptor 2
Sequence of Vascular endothelial growth factor receptor 2 (P35968 whole entry): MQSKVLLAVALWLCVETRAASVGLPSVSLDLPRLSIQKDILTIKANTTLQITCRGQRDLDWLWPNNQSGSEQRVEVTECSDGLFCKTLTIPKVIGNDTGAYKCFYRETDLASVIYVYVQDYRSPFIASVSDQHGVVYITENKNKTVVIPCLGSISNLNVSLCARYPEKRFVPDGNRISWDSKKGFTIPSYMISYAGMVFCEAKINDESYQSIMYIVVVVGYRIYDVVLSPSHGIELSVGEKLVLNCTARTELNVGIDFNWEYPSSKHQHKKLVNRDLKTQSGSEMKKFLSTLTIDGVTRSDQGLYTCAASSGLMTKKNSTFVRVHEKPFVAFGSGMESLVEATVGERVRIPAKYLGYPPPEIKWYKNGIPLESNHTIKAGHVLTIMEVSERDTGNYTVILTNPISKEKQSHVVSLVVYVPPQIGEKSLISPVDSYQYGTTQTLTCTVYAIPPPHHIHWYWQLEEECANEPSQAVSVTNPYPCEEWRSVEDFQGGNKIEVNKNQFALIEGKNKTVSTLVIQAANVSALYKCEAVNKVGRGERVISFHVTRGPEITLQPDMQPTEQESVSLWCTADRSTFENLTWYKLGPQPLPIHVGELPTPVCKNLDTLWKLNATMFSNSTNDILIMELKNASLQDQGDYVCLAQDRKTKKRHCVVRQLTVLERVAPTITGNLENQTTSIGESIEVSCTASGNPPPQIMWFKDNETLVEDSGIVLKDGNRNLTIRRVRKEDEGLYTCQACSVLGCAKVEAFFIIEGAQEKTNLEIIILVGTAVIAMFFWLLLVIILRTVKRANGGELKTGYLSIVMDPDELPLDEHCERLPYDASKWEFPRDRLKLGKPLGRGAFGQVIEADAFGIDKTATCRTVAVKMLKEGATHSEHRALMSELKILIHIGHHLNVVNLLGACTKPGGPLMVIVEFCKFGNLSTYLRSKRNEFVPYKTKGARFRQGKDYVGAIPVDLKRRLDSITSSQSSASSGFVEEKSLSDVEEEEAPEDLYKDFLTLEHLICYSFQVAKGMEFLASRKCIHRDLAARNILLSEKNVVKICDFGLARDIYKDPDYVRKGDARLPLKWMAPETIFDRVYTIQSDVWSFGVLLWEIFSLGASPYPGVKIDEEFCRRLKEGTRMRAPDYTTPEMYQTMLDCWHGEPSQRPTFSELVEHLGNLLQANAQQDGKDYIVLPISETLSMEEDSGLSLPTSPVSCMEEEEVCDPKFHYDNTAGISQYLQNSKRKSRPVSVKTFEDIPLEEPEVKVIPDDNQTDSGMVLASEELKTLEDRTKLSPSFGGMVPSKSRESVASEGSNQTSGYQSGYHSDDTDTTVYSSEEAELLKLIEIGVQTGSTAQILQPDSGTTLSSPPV

[4] = biological target: Fibroblast growth factor receptor 1 (Homo sapiens, UniProt P11362); experiment: Inhibitory activity against Fibroblast growth factor receptor 1
Sequence of Fibroblast growth factor receptor 1 (P11362 whole entry): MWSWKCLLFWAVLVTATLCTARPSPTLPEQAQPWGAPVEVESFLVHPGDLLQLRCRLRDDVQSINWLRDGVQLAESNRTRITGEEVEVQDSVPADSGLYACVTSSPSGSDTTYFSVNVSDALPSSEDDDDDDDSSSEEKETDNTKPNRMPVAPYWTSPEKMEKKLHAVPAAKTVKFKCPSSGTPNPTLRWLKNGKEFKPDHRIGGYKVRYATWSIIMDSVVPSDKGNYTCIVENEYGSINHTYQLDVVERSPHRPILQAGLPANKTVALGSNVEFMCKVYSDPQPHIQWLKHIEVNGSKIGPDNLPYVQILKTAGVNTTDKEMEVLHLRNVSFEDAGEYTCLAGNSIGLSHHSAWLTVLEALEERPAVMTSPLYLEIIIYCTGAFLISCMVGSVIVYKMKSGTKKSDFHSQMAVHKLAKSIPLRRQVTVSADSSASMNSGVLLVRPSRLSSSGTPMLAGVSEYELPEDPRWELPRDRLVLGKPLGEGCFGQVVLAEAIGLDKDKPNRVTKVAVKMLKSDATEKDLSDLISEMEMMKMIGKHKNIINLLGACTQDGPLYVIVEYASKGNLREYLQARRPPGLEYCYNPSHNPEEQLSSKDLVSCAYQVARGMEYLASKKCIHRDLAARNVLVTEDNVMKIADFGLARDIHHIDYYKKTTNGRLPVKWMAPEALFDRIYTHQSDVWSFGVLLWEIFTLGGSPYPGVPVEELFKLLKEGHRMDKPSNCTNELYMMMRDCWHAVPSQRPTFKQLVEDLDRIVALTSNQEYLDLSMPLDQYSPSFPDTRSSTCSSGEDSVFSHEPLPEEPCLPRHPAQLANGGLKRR

[5] = biological target: Tyrosine-protein kinase Fyn (Homo sapiens, UniProt P06241); experiment: Inhibitory activity against Fyn tyrosine kinase
Sequence of Tyrosine-protein kinase Fyn (P06241 whole entry): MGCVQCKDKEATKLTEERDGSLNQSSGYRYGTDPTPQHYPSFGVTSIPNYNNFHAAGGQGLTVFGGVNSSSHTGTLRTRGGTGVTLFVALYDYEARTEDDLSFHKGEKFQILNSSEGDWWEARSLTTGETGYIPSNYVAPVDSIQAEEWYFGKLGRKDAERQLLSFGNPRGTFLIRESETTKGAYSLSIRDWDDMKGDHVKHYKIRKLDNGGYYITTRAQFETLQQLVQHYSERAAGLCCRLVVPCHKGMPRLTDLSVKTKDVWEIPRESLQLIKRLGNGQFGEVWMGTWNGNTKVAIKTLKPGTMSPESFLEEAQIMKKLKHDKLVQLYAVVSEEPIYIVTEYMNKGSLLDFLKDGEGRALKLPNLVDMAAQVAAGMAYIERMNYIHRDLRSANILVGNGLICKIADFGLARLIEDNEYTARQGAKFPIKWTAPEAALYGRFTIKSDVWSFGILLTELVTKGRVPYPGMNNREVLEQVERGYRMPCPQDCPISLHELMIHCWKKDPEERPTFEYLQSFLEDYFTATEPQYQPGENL

[6] = biological target: Platelet-derived growth factor receptor beta (Homo sapiens, UniProt P09619); experiment: Inhibitory activity against PDGFRbeta tyrosine kinase; summary of the method: as §1
Sequence of Platelet-derived growth factor receptor beta (P09619 whole entry): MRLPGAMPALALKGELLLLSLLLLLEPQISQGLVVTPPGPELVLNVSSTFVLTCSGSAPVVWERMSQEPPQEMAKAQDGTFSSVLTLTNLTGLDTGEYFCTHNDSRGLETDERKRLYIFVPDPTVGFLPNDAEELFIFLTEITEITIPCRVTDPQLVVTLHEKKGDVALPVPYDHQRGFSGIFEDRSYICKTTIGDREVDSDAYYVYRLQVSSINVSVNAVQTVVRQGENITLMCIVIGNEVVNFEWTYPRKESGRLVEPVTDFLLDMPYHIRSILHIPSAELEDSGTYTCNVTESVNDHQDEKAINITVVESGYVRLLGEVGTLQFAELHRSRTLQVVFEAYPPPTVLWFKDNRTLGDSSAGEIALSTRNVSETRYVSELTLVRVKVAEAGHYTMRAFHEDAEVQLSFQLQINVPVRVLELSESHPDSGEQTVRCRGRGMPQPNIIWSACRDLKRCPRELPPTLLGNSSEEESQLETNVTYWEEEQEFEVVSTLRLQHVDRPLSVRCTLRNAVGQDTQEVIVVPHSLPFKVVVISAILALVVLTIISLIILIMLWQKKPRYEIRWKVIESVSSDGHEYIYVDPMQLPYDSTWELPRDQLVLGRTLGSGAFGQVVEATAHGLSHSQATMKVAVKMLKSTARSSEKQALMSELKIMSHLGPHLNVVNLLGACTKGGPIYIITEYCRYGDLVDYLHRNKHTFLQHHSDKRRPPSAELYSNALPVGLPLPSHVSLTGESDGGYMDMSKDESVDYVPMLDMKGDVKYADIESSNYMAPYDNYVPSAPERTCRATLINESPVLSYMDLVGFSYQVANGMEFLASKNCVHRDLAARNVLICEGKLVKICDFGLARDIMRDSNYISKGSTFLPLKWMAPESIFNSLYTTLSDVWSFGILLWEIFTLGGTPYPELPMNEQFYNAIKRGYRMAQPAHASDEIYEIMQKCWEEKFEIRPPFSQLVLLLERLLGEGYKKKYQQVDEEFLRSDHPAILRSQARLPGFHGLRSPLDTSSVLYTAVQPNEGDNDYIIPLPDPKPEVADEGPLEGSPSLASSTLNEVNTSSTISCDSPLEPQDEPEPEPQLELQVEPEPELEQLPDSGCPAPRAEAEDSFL

Sequence of Proto-oncogene tyrosine-protein kinase Src (P12931 2-536 limits assumed): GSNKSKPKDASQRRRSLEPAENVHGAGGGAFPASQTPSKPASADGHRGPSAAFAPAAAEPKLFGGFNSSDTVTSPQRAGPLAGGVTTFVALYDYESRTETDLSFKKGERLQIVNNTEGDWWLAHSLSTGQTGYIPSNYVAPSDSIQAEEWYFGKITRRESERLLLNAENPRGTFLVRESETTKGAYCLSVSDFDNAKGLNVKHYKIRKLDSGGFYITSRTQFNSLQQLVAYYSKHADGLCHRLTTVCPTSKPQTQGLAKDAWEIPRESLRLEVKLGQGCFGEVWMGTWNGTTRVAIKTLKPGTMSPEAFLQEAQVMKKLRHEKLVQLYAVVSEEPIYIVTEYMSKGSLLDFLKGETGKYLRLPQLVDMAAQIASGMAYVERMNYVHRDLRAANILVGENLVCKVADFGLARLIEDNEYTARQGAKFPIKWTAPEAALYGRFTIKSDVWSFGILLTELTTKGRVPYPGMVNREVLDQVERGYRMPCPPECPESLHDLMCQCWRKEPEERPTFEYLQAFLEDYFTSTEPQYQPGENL

SMILES | IC50 [1] | IC50 [2] | IC50 [3] | IC50 [4] | IC50 [5] | IC50 [6]
CNS(=O)(=O)c1ccc2c(c1)/C(=C/c1[nH]c3c(c1CN1CCOCC1)CCCC3)C(=O)N2 | 10 nM | 80 nM | 60 nM | 200 nM | 400 nM | 
CNS(=O)(=O)c1ccc2c(c1)/C(=C/c1[nH]c3c(c1CCCN1CCOCC1)CCCC3)C(=O)N2 | 60 nM |  | 2300 nM | 1700 nM |  | 18000 nM
CNS(=O)(=O)c1ccc2c(c1)/C(=C/c1[nH]c3c(c1CCCN1CCN(CC(=O)O)CC1)CCCC3)C(=O)N2 | 20 nM | 100 nM | 400 nM | 200 nM | 400 nM | 8000 nM
CN(C)CCCc1c(/C=C2\C(=O)Nc3ccc(-c4ccccc4)cc32)[nH]c2c1CCCC2 | 2300 nM |  |  |  |  | 
COc1ccc2c(c1)/C(=C/c1[nH]c3c(c1CCCN(C)C)CCCC3)C(=O)N2 | 1000 nM |  |  |  |  | 
CNS(=O)(=O)c1ccc2c(c1)/C(=C/c1[nH]c3c(c1CCC(N)=O)CCCC3)C(=O)N2 | 30 nM | 100 nM | 500 nM | 70 nM | 50 nM | 6600 nM
CN(C)CCCc1c(/C=C2\C(=O)Nc3ccc(S(=O)(=O)Nc4ccccc4Cl)cc32)[nH]c2c1CCCC2 | 300 nM |  |  |  |  | 
CNS(=O)(=O)c1ccc2c(c1)/C(=C/c1[nH]c3c(c1CCCN1CCN(C(C)=O)CC1)CCCC3)C(=O)N2 | 300 nM |  |  |  |  | 
CCOC(=O)CN1CCN(CCCc2c(/C=C3\C(=O)Nc4ccc(S(=O)(=O)NC)cc43)[nH]c3c2CCCC3)CC1 | 70 nM | 600 nM | 500 nM | 80 nM | 500 nM | > 20000 nM
CNS(=O)(=O)c1ccc2c(c1)/C(=C/c1[nH]c3c(c1CCCN1CCC(O)CC1)CCCC3)C(=O)N2 | 50 nM | 300 nM | 7100 nM | 3400 nM | 200 nM | 4700 nM
CN(C)CCCc1c(/C=C2\C(=O)Nc3ccc(C(=O)O)cc32)[nH]c2c1CCCC2 | 700 nM |  |  |  |  | 
CNS(=O)(=O)c1ccc2c(c1)/C(=C/c1[nH]c3c(c1CCCN1CCN(C(=O)CO)CC1)CCCC3)C(=O)N2 | 400 nM |  |  |  |  | 
CNS(=O)(=O)c1ccc2c(c1)/C(=C/c1[nH]c3ccccc3c1CCCN(C)C)C(=O)N2 | 200 nM |  |  |  |  | 
CN(C)CCCc1c(/C=C2\C(=O)Nc3ccc(S(=O)(=O)NCc4ccc(F)cc4)cc32)[nH]c2c1CCCC2 | 1200 nM |  |  |  |  | 
CNS(=O)(=O)c1ccc2c(c1)/C(=C/c1[nH]c3c(c1CCCN1CCN(CCO)CC1)CCCC3)C(=O)N2 | 30 nM | 400 nM | 400 nM | 600 nM | 100 nM | 5600 nM
CNS(=O)(=O)c1ccc2c(c1)/C(=C/c1[nH]c3c(c1CCCN1CCNCC1)CCCC3)C(=O)N2 | 200 nM |  |  |  |  | 
CCOC(=O)N1CCN(CCCc2c(/C=C3\C(=O)Nc4ccc(S(=O)(=O)NC)cc43)[nH]c3c2CCCC3)CC1 | 300 nM |  |  |  |  | 
CNS(=O)(=O)c1ccc2c(c1)/C(=C/c1[nH]c3c(c1CCC(=O)N1CCN(C)CC1)CCCC3)C(=O)N2 | 300 nM |  |  |  |  | 
CNS(=O)(=O)c1ccc2c(c1)/C(=C/c1[nH]c(C)c(C)c1CCCN(C)C)C(=O)N2 | 1000 nM |  |  |  |  | 

The next lines start with the values.

IC50 [1] | IC50 [2] | IC50 [3] | IC50 [4] | IC50 [5] | IC50 [6] | SMILES
600 nM |  |  |  |  |  | CN(C)CCCc1c(/C=C2\C(=O)Nc3ccc(S(N)(=O)=O)cc32)[nH]c2c1CCCC2
500 nM |  |  |  |  |  | CCS(=O)(=O)c1ccc2c(c1)/C(=C/c1[nH]c3c(c1CCC(=O)N1CCN(C)CC1)CCCC3)C(=O)N2
2100 nM |  |  |  |  |  | CNS(=O)(=O)c1ccc2c(c1)/C(=C/c1cc3c([nH]1)CCCC3)C(=O)N2
3300 nM |  |  |  |  |  | CN(C)CCCc1c(/C=C2\C(=O)Nc3ccccc32)[nH]c2c1CCCC2
40 nM |  | 300 nM | 80 nM | 200 nM | 5100 nM | CCS(=O)(=O)c1ccc2c(c1)/C(=C/c1[nH]c3c(c1CCC(N)=O)CCCC3)C(=O)N2
300 nM |  |  |  |  |  | CN(C)CCCc1c(/C=C2\C(=O)Nc3ccc(S(C)(=O)=O)cc32)[nH]c2c1CCCC2
230 nM |  |  |  |  |  | CC(C)S(=O)(=O)c1ccc2c(c1)/C(=C/c1[nH]c3c(c1CCCN(C)C)CCCC3)C(=O)N2
2600 nM |  |  |  |  |  | CN(C)CCCc1c(/C=C2\C(=O)Nc3ccc(S(=O)(=O)N(C)C)cc32)[nH]c2c1CCCC2
70 nM | 700 nM |  |  | 600 nM | 2300 nM | CCS(=O)(=O)c1ccc2c(c1)/C(=C/c1[nH]c3c(c1CCCN1CCC(O)CC1)CCCC3)C(=O)N2
70 nM | 400 nM | 800 nM | 400 nM | 400 nM | 13000 nM | CCS(=O)(=O)c1ccc2c(c1)/C(=C/c1[nH]c3c(c1CCCN1CCN(CC(=O)O)CC1)CCCC3)C(=O)N2
10000 nM |  |  |  |  |  | CCS(=O)(=O)Cc1ccc2c(c1)/C(=C/c1[nH]c3c(c1CCCN(C)C)CCCC3)C(=O)N2
70 nM | 500 nM | 400 nM | 1100 nM | 400 nM | 9000 nM | CCS(=O)(=O)c1ccc2c(c1)/C(=C/c1[nH]c3c(c1CCCN1CCN(CCO)CC1)CCCC3)C(=O)N2
400 nM |  |  |  |  |  | CCS(=O)(=O)c1ccc2c(c1)/C(=C/c1[nH]c3c(c1CCCN1CCN(C(C)=O)CC1)CCCC3)C(=O)N2
240 nM |  |  |  |  |  | CN(C)CCCc1c(/C=C2\C(=O)Nc3ccc(S(=O)(=O)NCCO)cc32)[nH]c2c1CCCC2
230 nM |  |  |  |  |  | CC(C)NS(=O)(=O)c1ccc2c(c1)/C(=C/c1[nH]c3c(c1CCCN(C)C)CCCC3)C(=O)N2
400 nM |  |  |  |  |  | CCS(=O)(=O)c1ccc2c(c1)/C(=C/c1[nH]c3c(c1CCC(=O)O)CCCC3)C(=O)N2
70 nM | 700 nM | 300 nM | 1200 nM | 800 nM | 10000 nM | CNS(=O)(=O)c1ccc2c(c1)/C(=C/c1[nH]c3c(c1CCCN1CCN(C)CC1)CCCC3)C(=O)N2
60 nM | 200 nM | 2700 nM | 400 nM | 300 nM | 2500 nM | CCS(=O)(=O)c1ccc2c(c1)/C(=C/c1[nH]c3c(c1CCCN(C)C)CCCC3)C(=O)N2
210 nM | 600 nM | 2600 nM |  | 1200 nM | 11000 nM | CCS(=O)(=O)c1ccc2c(c1)/C(=C/c1[nH]c3c(c1CCCN1CCN(C)CC1)CCCC3)C(=O)N2
70 nM | 800 nM | 100 nM | 400 nM | 1400 nM |  | CCS(=O)(=O)c1ccc2c(c1)/C(=C/c1[nH]c3c(c1CN1CCOCC1)CCCC3)C(=O)N2
220 nM |  |  |  |  |  | CCS(=O)(=O)c1ccc2c(c1)/C(=C/c1[nH]c3c(c1CCCN1CCN(C(=O)CO)CC1)CCCC3)C(=O)N2
500 nM |  |  |  |  |  | CN(C)CCCc1c(/C=C2\C(=O)Nc3ccc(F)cc32)[nH]c2c1CCCC2
800 nM |  |  |  |  |  | CCC(=O)N1CCN(CCCc2c(/C=C3\C(=O)Nc4ccc(S(=O)(=O)CC)cc43)[nH]c3c2CCCC3)CC1
700 nM |  |  |  |  |  | CCS(=O)(=O)c1ccc2c(c1)/C(=C/c1cc3c([nH]1)CCCC3)C(=O)N2
100 nM | 1600 nM | 1100 nM | 700 nM | 60 nM | 3300 nM | CNS(=O)(=O)c1ccc2c(c1)/C(=C/c1[nH]c3c(c1CCCN(C)C)CCCC3)C(=O)N2
150 nM |  |  |  |  |  | CCS(=O)(=O)c1ccc2c(c1)/C(=C/c1[nH]c3c(c1CCCN1CCOCC1)CCCC3)C(=O)N2
